CR mimetic SO – reduction of superoxide in aged yeast, primary screen, HTS | superoxide response (% of plate mean), % at 10 µM | S. cerevisiae aged cells, superoxide DHE fluorescence; hits give low values | hit rate 0.18% among 330,000 | AID 2690, 2010;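 active = superoxide response under a set limit, about three screen SD below normal, cut at about 65% in these data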;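 also: yeast aged for seven days with compound at 30 °C before DHE staining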
UCH37 DUB inh – inhibitors of human UCH37 deubiquitinase, primary screen, biochemical, Ub-AMC cleavage, fluorescence. purified proteasome/UCH37. inhibition, % (no concentration beside the values). hit rate 0.33% among 330,000;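 active = mean inhibition over replicate wells above about 20%, limit read from the data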
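Material: human UCH37 enzyme supplied as purified proteasome complex / Amount: 0.15 nM proteasome as dispensed / Buffer or medium: pH 7.4 Tris-HCl (50 mM) with ovalbumin, ATP-MgCl2, DTT / Times: preincubation 30 min, reaction 25 min, room temperature / Technique: AMC fluorescence from Ub-AMC cleavage, excitation 355 nm, emission 460 nm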
PG9 binder – binders of HIV-1 gp120 antibody PG9, primary screen, biochemical, TR-FRET. HIV-1 gp120 / PG9 antibody interaction. TR-FRET gp120-PG9 antibody binding. inhibition, % at 6.7 µM. hit rate 0.43% among 360,000. AID 624416, 2012; in the data active = inhibition above about 8.5%
beta cell repl – inducers of MIN6 beta-cell proliferation, primary screen, ATP luminescence, uHTS; AID 2380, 2010; proliferation, % at 10 µM; MIN6 cells proliferation, ATPlite luminescence, 48 h; cells starved in 0.2% serum; 100% = growth in 10% serum; hit rate 0.29% among 330,000;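 active = compounds whose signal lies at least 3.5 SD above the mean of all wells on their plate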
Rce1 inh – yeast Rce1p protease inhibitors, primary screen, biochemical, fluorescence, cell-free homogeneous; yeast membranes, quenched prenylated peptide cleavage fluorescence; calls only; hit rate 0.27% among 290,000; AID 2563, 2010;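 active = fall in fluorescence gain of 50% or more versus controls, with final raw signal at or below 3038400; inconclusive = same 50% fall but final raw signal above 3038400; inactive = fall in fluorescence gain under 50%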
NR1D1 modulator – modulators of Rev-erb alpha DNA binding, primary screen, biochemical, FITC-DNA, fluorescence polarization, uHTS; Rev-erbα–FITC-DNA binding, 90 min; activity, % at 10 µM; hit rate 0.79% among 370,000; AID 1259318, 2017;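 active = activity above about 14%, limit read from the data; passing the limit was not always enough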
Target sequence (P20393 whole entry, looked up): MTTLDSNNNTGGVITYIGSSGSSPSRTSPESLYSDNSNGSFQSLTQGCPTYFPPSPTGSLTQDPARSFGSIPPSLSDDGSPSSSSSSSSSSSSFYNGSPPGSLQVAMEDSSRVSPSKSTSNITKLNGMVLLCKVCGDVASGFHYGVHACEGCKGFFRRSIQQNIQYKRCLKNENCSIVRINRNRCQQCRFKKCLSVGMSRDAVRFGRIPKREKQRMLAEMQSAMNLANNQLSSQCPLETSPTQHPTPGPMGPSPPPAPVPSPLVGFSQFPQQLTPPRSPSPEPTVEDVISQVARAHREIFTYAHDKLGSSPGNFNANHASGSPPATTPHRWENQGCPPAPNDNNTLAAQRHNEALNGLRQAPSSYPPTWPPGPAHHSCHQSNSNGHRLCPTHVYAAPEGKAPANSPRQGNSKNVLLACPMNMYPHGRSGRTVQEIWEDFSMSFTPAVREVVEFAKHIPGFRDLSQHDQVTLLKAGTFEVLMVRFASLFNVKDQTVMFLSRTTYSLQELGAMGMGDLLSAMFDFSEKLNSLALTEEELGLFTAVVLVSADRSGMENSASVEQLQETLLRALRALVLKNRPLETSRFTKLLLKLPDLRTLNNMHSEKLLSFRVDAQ
PG9 binder conf – binders of anti-gp120 antibody PG9, confirmation, biochemical, TR-FRET. inhibition, % at 6.7 µM. hit rate 90% among 1,500. AID 651571, 2012. shares compounds with PG9 binder. TR-FRET PG9 antibody binding; in the data active = inhibition above about 9%
PGV04 Ab binding – binders of control antibody PGV04, counter-screen for PG9 antibody binder project, biochemical, TR-FRET, distinct HIV envelope site; AID 651604, 2012; shares compounds with PG9 binder; TR-FRET PGV04 antibody-gp120 binding; hit rate 95% among 1,500; inhibition, % at 6.7 µM; in the data active = inhibition above about 9.5%
PG9 binder DR – small-molecule binders of antibody PG9, dose response, biochemical, TR-FRET, HIV-1 gp120 antibody; shares compounds with PG9 binder; IC50, µM; 95 tested, under 10 active; TR-FRET PG9 antibody-gp120 binding inhibition; in the data active = IC50 below about 10 µM
PGV04 DR counter – binders of control antibody PGV04, dose response, counter-screen for PG9 antibody binder project, biochemical, TR-FRET, distinct HIV envelope site | IC50, µM | shares compounds with PG9 binder | TR-FRET binding to control antibody PGV04 | AID 651937, 2012 | hit rate 20% among 95
PG126 DR counter – binders of control antibody PG126, dose response, counter-screen for PG9 antibody binder project, biochemical, TR-FRET, distinct HIV envelope site | shares compounds with PG9 binder | TR-FRET binding to antibody PG126, counterscreen | IC50, µM | hit rate 20% among 95 | AID 651939, 2012
Large screens that a line does not name were inactive (follow-up assays come after a bar, where shown). This is a sample that favours compounds with a hit; in the whole collection about 1.9% have one here. Rule as the data show it, unless noted: active = IC50 below about 9 µM; inactive = the rest.

CCN(CC)CCN1C(=O)C(=O)/C(=C(/O)c2cccc(OC)c2)C1c1ccccn1 (stereo not given)	none
Cc1cc(C)c2nc(NC(=O)c3ccco3)sc2c1	none
Cc1cc(=O)[nH]c(NN=Cc2ccc(O)c(O)c2)n1	none (no result: CR mimetic SO, PG9 binder, beta cell repl, Rce1 inh, NR1D1 modulator)
COc1cc(CN(C2CCCCC2C)S(=O)(=O)c2ccc(S(=O)(=O)NC3CC3)cc2)cc(OC)c1OC (stereo not given)	PG9 binder 11 | PG9 binder conf inactive | PGV04 Ab binding inactive | PG9 binder DR inactive | PGV04 DR counter inactive | PG126 DR counter inactive
CC(=O)c1ccc(NC(=O)CSc2ccc(-c3ccc4c(c3)OCO4)nn2)cc1	PG9 binder 10 | PG9 binder conf 15 | PGV04 Ab binding 29
COc1cccc(NC(=O)c2cnc(SCC(=O)NCc3ccc4c(c3)OCO4)n(C)c2=O)c1	PG9 binder 26 | PG9 binder conf 30 | PGV04 Ab binding 43
Cc1ccc(SCCC(=O)Nc2ccc(OCc3ccccc3)cc2)cc1	PG9 binder 9.2 | PG9 binder conf 15.1 | PGV04 Ab binding 18.8
O=C(Nc1nccs1)c1ccc(COc2ccccc2)o1	PG9 binder 9.3 | PG9 binder conf 12.8 | PGV04 Ab binding 20.4
COCCn1c(SCC(=O)Nc2cc(C)on2)nc2ccccc2c1=O	none (no result: Rce1 inh)
O=C(CCCn1c(=S)[nH]c2cc3c(cc2c1=O)OCO3)N1CCN(c2ccc(Cl)cc2)CC1	none
NS(=O)(=O)c1c(Sc2ccccc2C(=O)O)ccc2ccccc12	PG9 binder 15 | PG9 binder conf 15 | PGV04 Ab binding 20
CCCN=C1CC(C)(C)CC(=O)/C1=C(\O)CCCN1C(=O)c2ccccc2C1=O	none (no result: CR mimetic SO, PG9 binder, beta cell repl, Rce1 inh, NR1D1 modulator)
Cc1cc(N2C(=O)C(O)=C(C(=O)c3cc4ccccc4o3)C2c2cccc(Cl)c2)no1 (stereo not given)	PG9 binder 26.6 (no result: UCH37 DUB inh) | PG9 binder conf 40.4 | PGV04 Ab binding 56.0
COc1ccc(/C(O)=C2/C(=O)C(=O)N(CCCN(C)C)C2c2cccc(Cl)c2)cc1OC (stereo not given)	PG9 binder 47 | PG9 binder conf 17 | PGV04 Ab binding 22
CC(=O)c1c(C)[nH]c(C(=O)Nc2ccc(C)cc2Br)c1C	PG9 binder 10.3 | PG9 binder conf inactive | PGV04 Ab binding 10.9
COc1cccc(C=NNC(=S)Nc2cccc(C(=O)O)c2)c1O	none (no result: CR mimetic SO, PG9 binder, beta cell repl, Rce1 inh, NR1D1 modulator)
O=C1C(=O)N(CCCN2CCOCC2)C(c2ccc(Cl)cc2)/C1=C(\O)c1ccc2c(c1)OCCO2 (stereo not given)	PG9 binder 10 | PG9 binder conf 23 | PGV04 Ab binding 27
Cc1sc2ncnc(N3CCC(C(=O)Nc4ccccc4C(C)(C)C)CC3)c2c1C	PG9 binder 13 | PG9 binder conf 17 | PGV04 Ab binding 21
O=C(c1cc([N+](=O)[O-])ccc1N1CCOCC1)N1CCN(c2ccc([N+](=O)[O-])cc2)CC1	PG9 binder 18 | PG9 binder conf inactive | PGV04 Ab binding inactive | PG9 binder DR inactive | PGV04 DR counter inactive | PG126 DR counter inactive
Cc1ccnn1CC(=O)NN=Cc1ccco1	none (no result: CR mimetic SO, PG9 binder, beta cell repl, Rce1 inh, NR1D1 modulator)
C=CCNC(=S)NN=Cc1cccc([N+](=O)[O-])c1	none (no result: CR mimetic SO, PG9 binder, beta cell repl, Rce1 inh, NR1D1 modulator)
CC(=O)Nc1ccc(NC(=O)CSc2ccc(-c3ccc4c(c3)OCO4)nn2)cc1	none (no result: UCH37 DUB inh)
N#CC(=NNc1ccc(Br)cc1)C(=N)N1CCOCC1	none (no result: CR mimetic SO, PG9 binder, beta cell repl, Rce1 inh, NR1D1 modulator)
COc1ccc(C(=O)Nc2ccc(S(=O)(=O)N3CCCC3)cc2)c(OC)c1	PG9 binder 11 | PG9 binder conf 13 | PGV04 Ab binding 17
O=C(CN(Cc1ccccc1)C(=O)c1csnn1)NCCc1ccccc1	none
COc1cc(C2C(C(=O)c3ccc(C)o3)=C(O)C(=O)N2CCN2CCOCC2)ccc1OCCC(C)C (stereo not given)	PG9 binder 12 (no result: CR mimetic SO) | PG9 binder conf 19 | PGV04 Ab binding 22
CC(=O)c1ccc(N2CCN(S(=O)(=O)c3cccc(S(=O)(=O)N4CCOCC4)c3)CC2)cc1	PG9 binder 16 | PG9 binder conf 18 | PGV04 Ab binding 27
Cc1cc(N2C(=O)C(O)=C(C(=O)c3cc4ccccc4o3)C2c2ccc(Cl)cc2)no1 (stereo not given)	PG9 binder 25.6 (no result: UCH37 DUB inh) | PG9 binder conf 33.2 | PGV04 Ab binding 51.0
O=C(NN=Cc1cc([N+](=O)[O-])ccc1O)/C(=C\c1cccs1)NC(=O)c1ccccc1	none (no result: CR mimetic SO, PG9 binder, beta cell repl, Rce1 inh, NR1D1 modulator)
CCOC(=O)/C(=N\O)C1=NC(C)(C)Cc2ccccc21	none (no result: UCH37 DUB inh)
O=C(Cn1c2ccccc2c(=O)c2cc([N+](=O)[O-])ccc21)Nc1ccccc1Cl	PG9 binder 11.9 (no result: UCH37 DUB inh) | PG9 binder conf 16.0 | PGV04 Ab binding 18.2
CCCCCCCCSc1nnc(N=CN(C)C)s1	none (no result: CR mimetic SO, PG9 binder, beta cell repl, Rce1 inh, NR1D1 modulator)
CCOC(=O)c1c(-c2ccccc2)oc2ccc(OCC)cc12	none
Cc1cc(N2C(=O)C(O)=C(C(=O)c3ccc(C)o3)C2c2cccc(Cl)c2)no1 (stereo not given)	PG9 binder 8.7 (no result: CR mimetic SO, UCH37 DUB inh, beta cell repl, Rce1 inh) | PG9 binder conf 17.4 | PGV04 Ab binding 23.7
O=C(O)CCCC(=O)N1CCN(c2nc(-c3ccccc3Cl)c3cc(Br)ccc3n2)CC1	PG9 binder 17 | PG9 binder conf 23 | PGV04 Ab binding 34
O=C(Nc1nccs1)c1ccc(CSc2ccccc2)o1	none
O=C(NN=Cc1coc2ccccc2c1=O)c1cn(-c2ccccc2)nc1-c1ccc(F)cc1	none (no result: CR mimetic SO, PG9 binder, beta cell repl, Rce1 inh, NR1D1 modulator)
Cc1cc(-c2ccc(Br)s2)nc(-n2cccc2)n1	none (no result: CR mimetic SO, beta cell repl)

Bioassay records as filed in PubChem.
